In ChEMBL document CHEMBL1130056, “Novel and selective partial agonists of 5-HT3 receptors. 2. Synthesis and biological evaluation of piperazinopyridopyrrolopyrazines, piperazinopyrroloquinoxalines, and piperazinopyridopyrroloquinoxalines” (J Med Chem, 1997):

Tests used:
[1] = target: Serotonin 3 (5-HT3) receptor; assay: Binding affinity against 5-hydroxytryptamine 3 receptor was measured using [3H]granisetron as radioligand; assay type: protein-complex assay
[2] = target: 5-hydroxytryptamine receptor 1A (Bos taurus); assay: Binding affinity against 5-hydroxytryptamine 1A receptor was measured using [3H]8-OH-DPAT as radioligand
[3] = target: 5-hydroxytryptamine receptor 2A (Bos taurus, UniProt Q75Z89); assay: Binding affinity against 5-hydroxytryptamine 2A receptor was measured using [3H]ketanserin as radioligand
In short: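 Bovine frontal cortex membranes (0.6 mg protein/mL) with 0.8 nM [3H]ketanserin and 100 nM WB4101, 37 °C for 30 min, in 50 mM Tris-HCl pH 7.4 plus 5 mM MgCl2, 10 mM NaCl, 0.5 mM EDTA, 10 μM pargyline. 10 μM spiperone defined nonspecific binding. Reported as log IC50 ± SEM.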

[4] = target: 5-hydroxytryptamine receptor 2C (Sus scrofa); assay: Binding affinity against 5-Hydroxytryptamine 2C Receptor was measured using [3H]N-methyl-mesulergine as radioligand
[5] = target: 5-hydroxytryptamine receptor 1B (Rattus norvegicus, UniProt P28564); assay: Binding affinity towards 5-hydroxytryptamine 1B receptor was measured using [3H]5-HT as radioligand
In short: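 Rat frontal cortex and striatum membranes (0.8 mg protein/mL), 2 nM [3H]-5-OH-tryptamine, 1 μM spiperone, 50 nM mesulergine; 25 °C, 30 min; 50 mM Tris-HCl pH 7.4, 4 mM CaCl2, 10 μM pargyline. Nonspecific binding with 10 μM propranolol. Expressed as log IC50 ± SEM.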

[6] = target: 5-hydroxytryptamine receptor 1D (Sus scrofa, UniProt P79400); assay: Binding affinity against 5-hydroxytryptamine 1D receptor was measured using [3H]5-HT as radioligand
In short: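 Pig frontal cortex and striatum membranes (0.8 mg protein/mL), 2 nM [3H]-5-OH-tryptamine with 1 μM spiperone and 50 nM mesulergine, 25 °C, 30 min, 50 mM Tris-HCl pH 7.4, 4 mM CaCl2, 10 μM pargyline. Nonspecific binding with 10 μM 5-HT. Expressed as log IC50 ± SEM.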

Rattus norvegicus [7] = assay: In Vivo 5-HT3 agonist activity in the Von Bezold-Jarisch reflex decrease in heart rate in rats at 120 (ug/kg) dose.; assay type: functional
In short: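 Fasted male Crl:CD(SD)BR rats (280–320 g) under urethane (1.25 g/kg ip); heart rate from cannulated carotid artery. Compound in saline given iv via jugular cannula. Read-out is fall in heart rate as percent of pre-treatment baseline.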

Rattus norvegicus [8] = assay: In Vivo 5-HT3 antagonist activity in the Von Bezold-Jarisch reflex in rats and percent inhibition of bradycardia induced by 5-HT was reported; assay type: functional; settings: read-out: ID50 (the source's name)
In short: (§1)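 Urethane-anesthetized (1.25 g/kg ip) fasted male Crl:CD(SD)BR rats; heart rate from carotid cannula. Compound in saline iv via jugular vein, usually 5 min before 5-HT bolus (30 μg/kg iv).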

NG108-15 = assay: In Vitro 5-HT3 agonist activity on the [14C]guanidinium accumulation in NG 108-15 cells.; assay type: functional, cell-based; settings: Murinae
In short: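 NG 108-15 cells grown 2 days, washed, then incubated 10 min at 37 °C in HEPES buffer pH 7.4 with 10 mM guanidinium chloride, 200–250 nCi [14C]guanidinium, 10 μM substance P and drug. After ice-cold choline wash, cells dissolved in NaOH and radioactivity counted. EC50 from triplicates per concentration; mean ± SEM of three determinations.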

Rattus norvegicus [9] = assay: In Vivo 5-HT3 antagonist activity in the Von Bezold-Jarisch reflex in rats at intravenous dose of 60 (ug/kg); assay type: functional; in short: as §1

Sequence of 5-hydroxytryptamine receptor 1D (P79400 whole entry): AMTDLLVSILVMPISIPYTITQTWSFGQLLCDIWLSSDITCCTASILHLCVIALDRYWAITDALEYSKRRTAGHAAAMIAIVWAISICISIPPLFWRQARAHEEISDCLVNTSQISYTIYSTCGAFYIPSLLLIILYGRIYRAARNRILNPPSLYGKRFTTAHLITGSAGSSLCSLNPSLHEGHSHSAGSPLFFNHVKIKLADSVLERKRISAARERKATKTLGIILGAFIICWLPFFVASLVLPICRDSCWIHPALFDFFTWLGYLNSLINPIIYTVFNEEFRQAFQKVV
Sequence of 5-hydroxytryptamine receptor 1B (P28564 whole entry): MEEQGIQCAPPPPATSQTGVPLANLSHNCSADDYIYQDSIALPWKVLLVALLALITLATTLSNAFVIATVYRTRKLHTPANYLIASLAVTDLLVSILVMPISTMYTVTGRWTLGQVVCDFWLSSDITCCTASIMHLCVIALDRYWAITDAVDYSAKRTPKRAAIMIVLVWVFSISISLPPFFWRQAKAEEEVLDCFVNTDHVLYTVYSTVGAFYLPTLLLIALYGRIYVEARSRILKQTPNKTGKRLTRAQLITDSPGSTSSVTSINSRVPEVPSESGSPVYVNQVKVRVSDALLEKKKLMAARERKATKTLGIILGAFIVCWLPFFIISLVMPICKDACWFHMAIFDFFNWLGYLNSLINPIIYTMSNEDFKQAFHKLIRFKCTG
Sequence of 5-hydroxytryptamine receptor 2A (Q75Z89 whole entry): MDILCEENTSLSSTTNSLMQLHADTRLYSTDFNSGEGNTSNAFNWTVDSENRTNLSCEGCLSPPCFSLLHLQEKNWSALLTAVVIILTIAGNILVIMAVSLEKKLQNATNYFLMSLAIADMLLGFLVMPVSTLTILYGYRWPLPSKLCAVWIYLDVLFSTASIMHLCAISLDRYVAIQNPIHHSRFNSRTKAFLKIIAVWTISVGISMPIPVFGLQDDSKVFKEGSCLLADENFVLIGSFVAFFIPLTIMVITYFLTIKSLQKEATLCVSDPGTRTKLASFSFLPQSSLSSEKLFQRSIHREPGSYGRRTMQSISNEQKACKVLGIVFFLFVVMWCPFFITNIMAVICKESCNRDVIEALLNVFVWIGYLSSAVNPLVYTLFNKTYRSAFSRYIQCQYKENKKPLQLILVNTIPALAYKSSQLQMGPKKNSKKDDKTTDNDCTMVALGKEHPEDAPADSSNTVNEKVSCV

| Structure (SMILES) | -Log IC50 [1] | IC50 [2] | IC50 [3] | IC50 [4] | IC50 [5] | IC50 [6] | Inhibition (Rattus norvegicus [7]) | ED50 (Rattus norvegicus [8]) | EC50 (NG108-15) | Inhibition (Rattus norvegicus [9]) |
| --- | --- | --- | --- | --- | --- | --- | --- | --- | --- | --- |
| c1ccc(COc2ccc3nc(N4CCN(Cc5ccccc5)CC4)c4cccn4c3n2)cc1 | 4.43 | 55 µM | > 100 µM | > 100 µM | > 100 µM | > 100 µM | – | – | – | – |
| c1cnc2c(c1)nc(N1CCN(Cc3ccc4c(c3)OCO4)CC1)c1cccn12 | 9.1 | – | 45.7 µM | – | 49 µM | > 100 µM | – | – | – | – |
| Cc1ccc2c(c1)nc(N1CCN(Cc3ccc(F)cc3)CC1)c1cccn12 | 7.87 | 12.9 µM | > 100 µM | > 100 µM | 10 µM | > 100 µM | – | – | – | – |
| c1ccc(CN2CCN(c3ccc4nc(N5CCN(Cc6ccccc6)CC5)c5cccn5c4n3)CC2)cc1 | 7.06 | > 100 µM | > 100 µM | > 100 µM | > 100 µM | > 100 µM | – | – | – | – |
| Clc1ccc2c(c1)nc(N1CCN(Cc3ccccc3)CC1)c1cccn12 | 9.54 | – | > 100 µM | – | 19.1 µM | > 100 µM | 0% | 0.0312 mg/kg | 0.052 µM | – |
| Cc1ccnc2c1nc(N1CCN(Cc3ccc(F)cc3)CC1)c1cccn12 | < 4 | – | > 100 µM | – | 70.8 µM | > 100 µM | – | – | – | – |
| C=CCN1CCN(c2nc3cccnc3n3cccc23)CC1 | 11.4 | 0.117 µM | 25.1 µM | 0.372 µM | 0.204 µM | 0.955 µM | – | – | – | – |
| COc1ccc2nc(N3CCN(Cc4ccc(F)cc4)CC3)c3cccn3c2n1 | 6.93 | 56.2 µM | > 100 µM | > 100 µM | > 100 µM | > 100 µM | – | – | – | – |
| c1ccc(N2CCN(c3nc4cccnc4n4cccc34)CC2)cc1 | 4.56 | – | > 100 µM | – | > 100 µM | > 100 µM | – | – | – | – |
| Fc1ccc(CN2CCN(c3nc4ccccc4n4cccc34)CC2)cc1 | 8.62 | – | 46.8 µM | – | 38 µM | > 100 µM | – | – | – | – |
| Fc1ccc(CN2CCN(c3nc4cccnc4n4cccc34)CC2)cc1 | 8.58 | 6.76 µM | 43.7 µM | 5.25 µM | 56.2 µM | 83.2 µM | – | – | – | – |
| CN1CCN(c2nc3cc(C(F)(F)F)ccc3n3cccc23)CC1 | 5.88 | – | – | – | – | – | – | – | – | – |
| COc1ccc2nc(N3CCN(Cc4ccccc4)CC3)c3cccn3c2n1 | 7.85 | – | 70.8 µM | – | > 100 µM | > 100 µM | – | – | – | – |
| Clc1ccc(CN2CCN(c3nc4cccnc4n4cccc34)CC2)c(Cl)c1 | 5.89 | – | > 100 µM | – | 77.6 µM | > 100 µM | – | – | – | – |
| c1cc2c(N3CCNCC3)nc3ccsc3n2c1 | 7.92 | – | – | – | – | – | – | – | – | – |
| Fc1ccc(CN2CCN(Cc3nc4ccccc4n4cccc34)CC2)cc1 | 5.59 | – | 17 µM | – | 31.6 µM | 85.1 µM | – | – | – | – |
| C=CCN1CCN(c2nc3sccc3n3cccc23)CC1 | 9.04 | – | – | – | – | – | – | – | – | – |

| Structure (SMILES) | -Log IC50 [1] | IC50 [2] | IC50 [3] | IC50 [4] | IC50 [5] | IC50 [6] | Inhibition (Rattus norvegicus [7]) | ED50 (Rattus norvegicus [8]) | EC50 (NG108-15) | Inhibition (Rattus norvegicus [9]) |
| --- | --- | --- | --- | --- | --- | --- | --- | --- | --- | --- |
| c1cnc2c(c1)nc(N1CCNCC1)c1cccn12 | 8.83 | – | 14.5 µM | – | 0.151 µM | 1.7 µM | – | – | – | – |
| CCOC(=O)N1CCN(c2nc3cccnc3n3cccc23)CC1 | 4.55 | – | > 100 µM | – | > 100 µM | > 100 µM | – | – | – | – |
| Clc1ccc2c(c1)nc(N1CCN(Cc3ccc4c(c3)OCO4)CC1)c1cccn12 | 10.09 | 9.55 µM | > 100 µM | > 100 µM | 14.5 µM | 46.8 µM | – | – | – | – |
| COc1ccc2c(c1)nc(N1CCN(Cc3ccc(F)cc3)CC1)c1cccn12 | 8.18 | – | > 100 µM | – | 69.2 µM | > 100 µM | 0% | 0.0754 mg/kg | 0.104 µM | – |
| CN1CCN(c2nc3cccnc3n3cccc23)CC1 | 9.01 | 0.0977 µM | 7.94 µM | 0.275 µM | 0.245 µM | 0.955 µM | – | – | – | – |
| Fc1ccc(CN2CCN(c3nc4cc(Cl)ccc4n4cccc34)CC2)cc1 | 7.71 | 40.7 µM | > 100 µM | > 100 µM | > 100 µM | > 100 µM | – | – | – | – |
| C=CCN1CCN(c2nc3ccc4ncccc4c3n3cccc23)CC1 | 7.71 | – | 21.4 µM | – | 19.5 µM | 5.75 µM | – | – | – | – |
| Cc1ccnc2c1nc(N1CCN(Cc3ccccc3)CC1)c1cccn12 | 5.52 | 50.1 µM | 51.3 µM | 57.5 µM | 43.7 µM | > 100 µM | – | – | – | – |
| c1ccc(CN2CCN(c3nc4ccc5ncccc5c4n4cccc34)CC2)cc1 | 7.51 | – | > 100 µM | – | 97.7 µM | > 100 µM | – | – | – | – |
| Clc1ccc2nc(N3CCN(Cc4ccccc4)CC3)c3cccn3c2c1 | 7.69 | 89.1 µM | > 100 µM | 44.7 µM | > 100 µM | > 100 µM | – | – | – | – |
| NCCc1c[nH]c2ccc(O)cc12 [SEROTONIN] | – | – | – | – | – | – | – | – | 0.293 µM | – |
| c1ccc(CN2CCN(c3nc4ccsc4n4cccc34)CC2)cc1 | 8.85 | – | – | – | – | – | 40% | – | 0.011 µM | 42% |
| COc1ccc2c(c1)nc(N1CCN(CCCCn3cccn3)CC1)c1cccn12 | < 4 | – | 1.62 µM | – | 3.55 µM | > 100 µM | – | – | – | – |
| c1ccc(CN2CCN(c3ncccc3-n3cccc3)CC2)cc1 | 7.34 | – | 7.41 µM | – | 26.3 µM | 11 µM | – | – | – | – |
| Fc1ccc(CN2CCN(c3nc4sccc4n4cccc34)CC2)cc1 | 8.93 | – | – | – | > 100 µM | – | – | – | – | – |
| c1cnc2ccc3nc(N4CCN(Cc5ccc6c(c5)OCO6)CC4)c4cccn4c3c2c1 | 7.55 | – | 20 µM | – | 58.9 µM | 39.8 µM | – | – | – | – |
